≈ marks a conversion by molar mass, not a printed value. Some results are limits rather than exact numbers.

As a reminder, the solubility is the dissolved amount per volume that the medium holds. Low values mean little dissolved substance, high ones much dissolved substance. A word on the ΔTm: it is the shift of the melting midpoint relative to a reference.

The nature of data set [1]: Solubility of the compound at pH 7. It counts as physicochemical. To be noted: buffer.
Data set [2] concerns the target CREB-binding protein (Homo sapiens) (UniProt Q92793). Kind of data set: Inhibition of His6FLAG-tagged CREBBP expressed in Escherichia coli assessed as change in melting temperature at 100 uM by thermal shift assay. The gist of the method:
(§1)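 Thermal melt: protein heated with or without 100 μM compound, at least duplicate; Sypro orange at 1:1000 in PBS with 10% glycerol; ramp 1 °C/min, fluorescence read every 0.5 °C; ΔTm reported.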

Data set [3] is described as follows: Solubility of the compound at pH 5. The class given is physicochemical. Particulars: buffer.
Data set [4] concerns the target Bromodomain-containing protein 3 (Homo sapiens, UniProt Q15059). Nature of the data set: Inhibition of His6FLAG-tagged BRD3-BD12 expressed in Escherichia coli assessed as change in melting temperature at 100 uM by thermal shift assay. The gist of the method: as §1
The target in data set [5] is Bromodomain adjacent to zinc finger domain protein 2B (Homo sapiens) (UniProt Q9UIF8). Kind of data set: Inhibition of His6FLAG-tagged BAZ2B expressed in Escherichia coli assessed as change in melting temperature at 100 uM by thermal shift assay. The method, boiled down:
as §1

Data set [6] has as its target Bromodomain-containing protein 2 (Homo sapiens, UniProt P25440). Nature of the data set: Inhibition of His6FLAG-tagged BRD2-BD12 expressed in Escherichia coli assessed as change in melting temperature at 100 uM by thermal shift assay. The method, boiled down: as §1
Data set [7] has as its target T1, Bromodomain-containing protein 4 (Homo sapiens, UniProt O60885). Nature of the data set: Inhibition of His6FLAG-tagged BRD4-BD12 expressed in Escherichia coli assessed as change in melting temperature at 100 uM by thermal shift assay. The method, boiled down: as §1
The target in data set [8] is T1, Bromodomain-containing protein 4. Kind of data set: Inhibition of His6FLAG-tagged BRD4-BD1 expressed in Escherichia coli assessed as change in melting temperature at 100 uM by thermal shift assay. The gist of the method: as §1
The target in data set [9] is PH-interacting protein (Homo sapiens) (UniProt Q8WWQ0). Kind of data set: Inhibition of His6FLAG-tagged PHIP-BD2 expressed in Escherichia coli assessed as change in melting temperature at 100 uM by thermal shift assay. The gist of the method:
as §1

Data set [10] addresses T2, ATPase family AAA domain-containing protein 2B (Homo sapiens) (UniProt Q9ULI0).
T2 sequence (whole entry): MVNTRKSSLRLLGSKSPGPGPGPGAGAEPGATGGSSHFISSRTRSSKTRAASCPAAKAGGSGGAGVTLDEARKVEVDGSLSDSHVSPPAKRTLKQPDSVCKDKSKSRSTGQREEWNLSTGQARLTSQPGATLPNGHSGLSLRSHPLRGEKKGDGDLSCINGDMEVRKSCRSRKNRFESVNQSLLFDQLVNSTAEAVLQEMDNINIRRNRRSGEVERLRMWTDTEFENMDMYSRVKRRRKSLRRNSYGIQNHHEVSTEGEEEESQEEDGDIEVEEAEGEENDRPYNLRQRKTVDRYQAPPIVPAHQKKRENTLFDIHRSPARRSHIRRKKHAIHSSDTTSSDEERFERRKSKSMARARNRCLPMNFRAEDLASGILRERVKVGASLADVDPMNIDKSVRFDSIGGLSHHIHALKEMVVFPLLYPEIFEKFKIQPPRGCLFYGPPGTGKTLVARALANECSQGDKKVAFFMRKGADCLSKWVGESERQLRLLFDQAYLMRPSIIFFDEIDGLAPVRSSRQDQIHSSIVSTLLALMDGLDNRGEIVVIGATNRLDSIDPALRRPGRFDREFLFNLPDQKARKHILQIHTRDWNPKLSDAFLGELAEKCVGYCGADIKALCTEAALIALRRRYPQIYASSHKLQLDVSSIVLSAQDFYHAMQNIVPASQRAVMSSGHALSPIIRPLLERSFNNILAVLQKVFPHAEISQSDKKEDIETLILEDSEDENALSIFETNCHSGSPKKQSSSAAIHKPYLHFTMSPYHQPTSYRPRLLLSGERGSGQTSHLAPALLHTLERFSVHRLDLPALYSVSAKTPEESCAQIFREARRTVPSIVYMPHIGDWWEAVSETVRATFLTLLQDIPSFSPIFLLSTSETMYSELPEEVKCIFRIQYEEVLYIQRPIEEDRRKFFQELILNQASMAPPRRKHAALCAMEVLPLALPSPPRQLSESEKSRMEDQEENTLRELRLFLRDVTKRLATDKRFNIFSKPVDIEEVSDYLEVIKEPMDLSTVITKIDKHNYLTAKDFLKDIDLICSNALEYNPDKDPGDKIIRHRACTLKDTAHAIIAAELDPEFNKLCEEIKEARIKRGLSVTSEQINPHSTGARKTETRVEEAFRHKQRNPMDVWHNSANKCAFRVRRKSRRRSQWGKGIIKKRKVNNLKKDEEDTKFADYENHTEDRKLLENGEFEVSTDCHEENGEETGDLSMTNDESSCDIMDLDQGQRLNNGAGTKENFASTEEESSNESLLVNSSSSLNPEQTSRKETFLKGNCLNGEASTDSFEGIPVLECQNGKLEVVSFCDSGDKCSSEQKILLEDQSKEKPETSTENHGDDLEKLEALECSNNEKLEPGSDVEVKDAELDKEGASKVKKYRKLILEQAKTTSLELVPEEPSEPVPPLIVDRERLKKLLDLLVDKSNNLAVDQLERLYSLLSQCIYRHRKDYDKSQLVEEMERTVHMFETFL
Nature of the data set: Inhibition of His6FLAG-tagged ATD2B expressed in Escherichia coli assessed as change in melting temperature at 100 uM by thermal shift assay. The gist of the method:
as §1

Chain of Bromodomain adjacent to zinc finger domain protein 2B (Homo sapiens) (Q9UIF8 whole entry, the tested form may be a part): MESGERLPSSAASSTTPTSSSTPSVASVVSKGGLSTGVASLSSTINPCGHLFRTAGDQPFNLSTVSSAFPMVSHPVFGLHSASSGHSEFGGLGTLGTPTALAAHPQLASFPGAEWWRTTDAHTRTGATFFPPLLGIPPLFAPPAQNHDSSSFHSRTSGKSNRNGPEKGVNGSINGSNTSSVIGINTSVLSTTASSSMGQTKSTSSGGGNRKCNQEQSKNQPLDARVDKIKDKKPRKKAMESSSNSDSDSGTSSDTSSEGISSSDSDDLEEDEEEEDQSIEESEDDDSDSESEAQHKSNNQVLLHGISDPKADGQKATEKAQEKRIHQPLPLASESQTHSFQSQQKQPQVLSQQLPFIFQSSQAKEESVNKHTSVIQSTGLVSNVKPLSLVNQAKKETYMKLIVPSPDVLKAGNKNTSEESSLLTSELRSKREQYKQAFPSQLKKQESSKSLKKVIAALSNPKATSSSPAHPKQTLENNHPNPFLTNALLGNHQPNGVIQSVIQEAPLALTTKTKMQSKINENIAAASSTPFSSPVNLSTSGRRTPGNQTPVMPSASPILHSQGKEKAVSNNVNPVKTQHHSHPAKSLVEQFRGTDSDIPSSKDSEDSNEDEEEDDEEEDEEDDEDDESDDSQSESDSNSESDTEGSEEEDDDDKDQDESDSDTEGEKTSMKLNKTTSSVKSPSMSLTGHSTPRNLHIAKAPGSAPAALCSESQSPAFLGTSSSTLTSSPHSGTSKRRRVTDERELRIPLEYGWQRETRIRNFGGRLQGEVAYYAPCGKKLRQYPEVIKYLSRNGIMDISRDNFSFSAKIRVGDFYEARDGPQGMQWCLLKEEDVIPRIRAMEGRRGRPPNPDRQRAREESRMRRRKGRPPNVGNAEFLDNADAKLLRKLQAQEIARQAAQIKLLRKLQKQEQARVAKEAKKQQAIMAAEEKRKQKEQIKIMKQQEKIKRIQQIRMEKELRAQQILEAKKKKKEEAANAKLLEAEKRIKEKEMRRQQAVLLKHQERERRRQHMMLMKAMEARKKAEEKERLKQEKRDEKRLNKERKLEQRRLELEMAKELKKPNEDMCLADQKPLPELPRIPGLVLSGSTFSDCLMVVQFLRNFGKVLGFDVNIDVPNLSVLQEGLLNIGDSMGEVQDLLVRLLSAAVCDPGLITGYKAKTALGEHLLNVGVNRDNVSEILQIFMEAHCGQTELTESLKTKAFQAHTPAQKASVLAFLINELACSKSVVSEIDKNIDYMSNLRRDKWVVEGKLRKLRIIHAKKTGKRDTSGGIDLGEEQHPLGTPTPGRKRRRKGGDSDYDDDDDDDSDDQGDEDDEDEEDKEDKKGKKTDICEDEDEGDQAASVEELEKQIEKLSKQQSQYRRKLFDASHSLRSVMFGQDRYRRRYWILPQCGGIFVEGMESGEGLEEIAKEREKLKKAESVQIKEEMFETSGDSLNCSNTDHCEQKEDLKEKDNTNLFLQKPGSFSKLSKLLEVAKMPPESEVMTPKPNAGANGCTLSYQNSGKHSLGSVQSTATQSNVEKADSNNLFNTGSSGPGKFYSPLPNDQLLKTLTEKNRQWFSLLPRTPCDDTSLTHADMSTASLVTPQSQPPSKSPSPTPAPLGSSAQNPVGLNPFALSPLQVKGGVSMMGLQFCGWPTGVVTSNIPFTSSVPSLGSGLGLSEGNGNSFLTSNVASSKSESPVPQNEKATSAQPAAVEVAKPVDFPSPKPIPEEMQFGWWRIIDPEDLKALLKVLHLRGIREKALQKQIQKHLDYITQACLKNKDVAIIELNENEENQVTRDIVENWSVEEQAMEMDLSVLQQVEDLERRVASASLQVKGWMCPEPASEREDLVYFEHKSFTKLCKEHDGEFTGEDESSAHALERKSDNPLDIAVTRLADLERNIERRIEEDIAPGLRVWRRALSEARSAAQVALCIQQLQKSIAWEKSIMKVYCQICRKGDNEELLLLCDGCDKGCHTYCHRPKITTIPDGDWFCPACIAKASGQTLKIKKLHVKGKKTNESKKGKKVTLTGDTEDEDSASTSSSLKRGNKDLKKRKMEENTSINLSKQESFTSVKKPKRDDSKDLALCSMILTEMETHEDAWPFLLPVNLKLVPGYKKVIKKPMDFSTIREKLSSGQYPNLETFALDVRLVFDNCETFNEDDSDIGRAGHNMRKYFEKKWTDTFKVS
Chain of Bromodomain-containing protein 3 (Q15059 2-726 limits assumed): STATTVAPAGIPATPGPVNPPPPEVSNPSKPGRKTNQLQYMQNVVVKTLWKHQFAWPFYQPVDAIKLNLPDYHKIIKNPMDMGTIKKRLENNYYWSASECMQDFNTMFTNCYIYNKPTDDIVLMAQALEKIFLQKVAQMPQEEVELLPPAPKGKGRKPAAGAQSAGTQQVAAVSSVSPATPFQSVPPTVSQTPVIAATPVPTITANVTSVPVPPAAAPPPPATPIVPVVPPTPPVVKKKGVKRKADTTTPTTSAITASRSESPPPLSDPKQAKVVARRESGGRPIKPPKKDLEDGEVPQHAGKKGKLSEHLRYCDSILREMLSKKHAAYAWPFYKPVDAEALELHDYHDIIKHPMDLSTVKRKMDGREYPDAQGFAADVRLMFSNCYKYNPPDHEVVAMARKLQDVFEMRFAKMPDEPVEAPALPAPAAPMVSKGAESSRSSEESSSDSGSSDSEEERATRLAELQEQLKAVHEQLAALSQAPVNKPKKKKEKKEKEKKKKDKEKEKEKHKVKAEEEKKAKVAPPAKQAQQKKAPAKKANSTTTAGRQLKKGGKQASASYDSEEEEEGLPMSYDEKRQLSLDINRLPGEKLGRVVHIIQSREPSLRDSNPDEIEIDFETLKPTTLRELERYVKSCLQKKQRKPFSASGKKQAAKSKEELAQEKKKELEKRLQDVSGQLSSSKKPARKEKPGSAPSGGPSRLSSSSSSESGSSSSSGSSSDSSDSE
Chain of Bromodomain-containing protein 2 (P25440 whole entry, looked up): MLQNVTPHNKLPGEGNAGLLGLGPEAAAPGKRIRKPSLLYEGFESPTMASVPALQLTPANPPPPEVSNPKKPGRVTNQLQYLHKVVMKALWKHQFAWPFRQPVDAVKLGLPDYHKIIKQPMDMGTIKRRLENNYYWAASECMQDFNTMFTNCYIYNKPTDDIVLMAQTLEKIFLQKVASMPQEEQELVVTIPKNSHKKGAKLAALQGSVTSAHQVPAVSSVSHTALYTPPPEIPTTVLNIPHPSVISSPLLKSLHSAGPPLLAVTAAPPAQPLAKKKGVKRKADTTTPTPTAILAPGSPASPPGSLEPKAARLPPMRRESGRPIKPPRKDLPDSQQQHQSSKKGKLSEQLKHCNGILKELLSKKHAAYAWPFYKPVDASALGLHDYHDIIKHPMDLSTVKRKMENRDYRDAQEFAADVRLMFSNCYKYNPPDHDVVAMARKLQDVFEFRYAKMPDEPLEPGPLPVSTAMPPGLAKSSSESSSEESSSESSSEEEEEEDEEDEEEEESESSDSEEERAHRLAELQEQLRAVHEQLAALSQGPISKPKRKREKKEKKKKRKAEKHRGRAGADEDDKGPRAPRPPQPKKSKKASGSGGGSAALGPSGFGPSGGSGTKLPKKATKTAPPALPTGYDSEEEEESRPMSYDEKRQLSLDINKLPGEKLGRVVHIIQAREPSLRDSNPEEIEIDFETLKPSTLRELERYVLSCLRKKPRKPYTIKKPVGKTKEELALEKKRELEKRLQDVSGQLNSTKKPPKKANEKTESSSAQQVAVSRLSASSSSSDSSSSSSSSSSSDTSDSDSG

As for `Cc1noc(C)c1-c1ccc(OCCCN2CCOCC2)c(S(=O)(=O)NC2CCCC2)c1`, the solubility in data set [1] stood at 210 µg/mL (≈ 453 µM); in [3], 1120 µg/mL (≈ 2430 µM). Further, the shift in melting temperature (ΔTm) in data set [2] was 1.5 °C; in data set [4], 2 °C; in data set [5], under 1 °C; in [6], 2 °C; in data set [7], 5 °C; in data set [8] it was 2 °C. Also, the ΔTm in [9] and in [10] was under 1 °C throughout.

`Cc1ccc(-c2c(C)noc2C)cc1S(=O)(=O)NC1CCCC1`: the solubility in data set [1] and in data set [3] was under 1 µg/mL throughout. The ΔTm in data set [2] is under 1 °C; in data set [4], 2 °C; in data set [5], under 1 °C; in data set [6], 2 °C; in data set [7], 5 °C; in data set [8], 2 °C. Besides, the ΔTm in [9] and in [10] was under 1 °C each time.

Values taken from ChEMBL document CHEMBL2176978, “Fragment-based discovery of bromodomain inhibitors part 2: optimization of phenylisoxazole sulfonamides” (J Med Chem, 2012).
